Only some compounds are listed: those with a hit (about 3.5% of all), similar ones and a draw of the others.
NF-kB neuron act – activators of NF-kB expression in neurons, primary screen, cell-based, HTS. fold change at 12.5 µM. 1.6% of 190,000 active. human neuronal cells, NF-kB reporter expression; stronger effect = higher value. AID 1239, 2008; in the data active = fold change above about 3.3
Pf gametocyte – late stage P. falciparum gametocyte viability inhibitors, primary screen, ATP luminescence, HTS; AID 743093, 2013; 0.065% of 150,000 active; inhibition, % at 10.9 µM; P. falciparum stage V gametocytes, 24 h;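 active = inhibition above the mean plus 3 SD of compounds within the control limits, set per campaign, cut at about 38% in these data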;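 note: 0% = DMSO wells and 100% = medium only without gametocytes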
APP 5'UTR act – activators of APP 5'UTR luciferase reporter, primary screen, SH-SY5Y cells. SH-SY5Y APP 5'UTR luciferase reporter, luminescence; zero percent = DMSO vehicle wells. activation, % at 2 µM. 1% of 190,000 active. AID 1276, 2008;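 active = activation above a set limit, based on mean plus 3 SD of controls, cut at about 140% in these data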
FLuc stim CS – FLuc activators, initial screening, artefact control for FLuc-dependent activation tests, biochemical, ATPlite luminescence; Luciferin 4-monooxygenase (Photinus pyralis), P08659; ATPlite luciferase biochemical, 10 min; 0 = ATP-free wells, 1 = DMSO control; activation factor at 10 µM; 200,000 tested, under 10 active; AID 1027, 2008;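 active = luciferase activation factor, scaled between plate controls, of at least 2 with compound at 10 µM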
Target sequence (P08659 whole entry, looked up): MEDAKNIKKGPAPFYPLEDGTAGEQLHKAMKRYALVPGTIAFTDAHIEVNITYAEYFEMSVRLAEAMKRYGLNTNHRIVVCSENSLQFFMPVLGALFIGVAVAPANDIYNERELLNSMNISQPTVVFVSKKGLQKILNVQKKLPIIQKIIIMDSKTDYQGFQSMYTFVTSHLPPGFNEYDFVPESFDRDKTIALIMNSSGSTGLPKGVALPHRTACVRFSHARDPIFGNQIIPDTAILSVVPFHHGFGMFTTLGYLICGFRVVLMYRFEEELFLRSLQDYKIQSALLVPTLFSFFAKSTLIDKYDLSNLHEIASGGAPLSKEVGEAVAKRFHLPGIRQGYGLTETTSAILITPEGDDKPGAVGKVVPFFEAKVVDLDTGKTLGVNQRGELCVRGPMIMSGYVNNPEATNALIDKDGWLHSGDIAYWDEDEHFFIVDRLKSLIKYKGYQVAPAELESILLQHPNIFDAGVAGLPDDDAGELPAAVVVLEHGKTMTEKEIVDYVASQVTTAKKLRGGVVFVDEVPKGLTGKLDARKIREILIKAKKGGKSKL
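assay system = Luciferase/luciferin detection reagent, cell-free biochemical luciferase assay | also added = ATP substrate | times = 10 min post-reagent at room temperature | measured by = luminescence from luciferase reaction | measure = luciferase activation, seen as luminescence increase over controls | benchmarks = low control with PBS replacing ATP, high control enzyme plus ATP without compound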
FLuc inh counter – firefly luciferase enzyme inhibitors, primary screen, artefact control for luciferase-based inhibitor screens, biochemical, luminescence, ATPLite | Luciferin 4-monooxygenase (Photinus pyralis), P08659 | 10 min | inhibition, % at 10 µM | 1.5% of 200,000 active;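 active = inhibition above about 50% when tested at 10 µM, limit read from the data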
STAT1 act – STAT1 signaling activators, primary screen, cell-based, HTS, luciferase reporter; NIH 3T3 STAT1-luciferase reporter, IFN-gamma, luminescence; 100% = IFN-gamma alone, no compound; activation (% of control), % at 5.5 µM; 2.6% of 200,000 active; AID 932, 2007;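 active = activation above the screen-wide mean activation plus 3 SD, cut at about 130% in these data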;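 note: raw ratio to IFN-gamma control signal so 100% means no change and 0% no light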
STAT1 activ conf – STAT1 signaling activators, confirmation, cell-based, HTS, luciferase reporter. shares compounds with STAT1 act. NIH 3T3 STAT1-luciferase reporter, IFN-gamma potentiation, luminescence; 100% = IFN-gamma EC80 alone, no compound. activation (% of control), % at 5.7 µM. 97% of 1,200 active. AID 1262, 2008;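 active = activation above a set limit carried over from the earlier primary STAT1 screen, cut at about 140% in these data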;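 note: simple ratio to median IFN-gamma plus DMSO wells so 0% means no light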
NFkB act – NF-kB reporter activators, TNF-alpha stimulated, counter-screen for STAT1 activator project, cell-based, HEK293T, luciferase luminescence. shares compounds with STAT1 act. 100% = TNF-alpha with vehicle only. activation (% of control), % at 5.7 µM. 43% of 1,200 active. AID 1306, 2008;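 active = activation above the mean of solvent-only control wells plus 3 SD, set per campaign, cut at about 130% in these data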;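 note: TNF-alpha given at a submaximal dose yielding about 80% of full reporter signal; values are well signal over median control so 100% means no change and 0% no light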
STAT3 act 2 – STAT3 reporter activation by STAT1 hits, confirmation, counter-screen for STAT1 activator project, U3A cells, luciferase, luminescence | shares compounds with STAT1 act | IL-6; cells lack STAT1; 100 = IL-6 alone, no compound effect | activation (% of control), % at 5.7 µM | 46% of 1,200 active;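 active = activation above the solvent-only control well mean plus 3 SD, set per plate batch, cut at about 110% in these data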;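 note: 0% = no luminescence and 100% = median IL-6 plus DMSO wells; higher means more STAT3 reporter activation so hits are non-selective activators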
An asterisk follows results filed as active; . = no result given.

SMILES	NF-kB neuron act	Pf gametocyte	APP 5'UTR act	FLuc stim CS	FLuc inh counter	STAT1 act	STAT1 activ conf	NFkB act	STAT3 act 2
c1ccc(CN=C2NN=C(c3cc4ccccc4o3)CS2)cc1	1.4	8	18	1	-2	111	.	.	.
O=C(NN/C(=N/S(=O)(=O)c1ccc(Cl)cc1)c1ccccc1)c1ccc(O)cc1	1.3	-15	129	0.9	15	152*	154*	108	111*
COc1cc(SC)ccc1C(=O)NCCc1ccccc1	3.5*	-6	85	0.9	6	161*	169*	123	144*
OCc1ccc2c(c1)c(-c1ccc3c(c1)OCCO3)c(-c1ccccc1)n2-c1ccccc1	.	3	.	.	.	.	.	.	.
Cc1ccc(NC(=O)Cn2nnc3ccccc32)cc1	0.94	-2	57	1	2	126	.	.	.
Clc1ccc(-c2cn3c(n2)-c2ccccc2C3)cc1Cl	9.7*	.	166*	0.3	66*	196*	258*	134*	135*
Cc1ccc(NC(=O)Nc2ccc(Cl)cn2)cc1	2.2	16	99	0.9	9	172*	171*	130	99
COc1ccc(/C=C2/CCc3ccccc3C2=O)cc1CN1CCOCC1	0.86	.	33	0.9	10	96	.	.	.
N#Cc1c(NC(=O)c2ccccc2)sc2c1CCC2	3.8*	.	109	0.8	22	169*	191*	118	103
COc1cc(SC)ccc1C(=O)Nc1ccc2c(c1)OCO2	7.6*	13	170*	0.3	72*	153*	250*	136*	106
O=[N+]([O-])c1ccccc1/C=C/C=N/N1CCCCC1	4.5*	-8	99	0.5	46	155*	178*	130	111*
Nc1nonc1-c1noc(COc2ccccc2Cl)n1	8.8*	.	187*	0.8	19	166*	219*	139*	116*
COc1ccc(/C=N/Nc2ccccn2)cc1O	.	8	.	.	.	.	.	.	.
Cc1cccc(Nc2nc(-c3cccs3)cs2)n1	11*	.	208*	0.7	26	179*	261*	147*	144*
Cc1c(Cl)cccc1NC(=S)NCc1cccs1	0.9	-7	-8	1.1	-5	98	.	.	.
S=C(Nc1ccccc1Cl)NC1CC2CCCC(C1)N2C1CC1 (stereo unspecified)	0.96	17	2	1	5	94	.	.	.
CC(C)(C)OC(=O)C[C@H]1C/C=C\C[C@@H](CC(=O)NCCO)C(=O)NC[C@@H](c2ccccc2)OC1=O	.	20	.	.	.	.	.	.	.
O=C(Cn1cnc2ccccc2c1=O)c1ccc(Cl)cc1	.	13	17	1	-4	155*	148*	113	95
COc1ccc(NC(=O)c2ccccn2)cc1OC	1.9	10	44	0.8	21	124	.	.	.
N=c1oc2cc(O)ccc2cc1C(=O)Nc1nc2ccccc2s1	1.6	-10	178*	0.3	75*	168*	195*	112	152*
Cc1c(Cl)cccc1NC(=O)c1ccccc1-c1ccccc1C(=O)O	.	-10	.	.	.	.	.	.	.
Cc1cccnc1NC(=S)Nc1ccc(Br)cc1Cl	1.1	-35	105	0.8	16	154*	198*	143*	105
COC(=O)c1sccc1NC(=O)c1ccc(C(C)C)cc1	.	-7	.	.	.	.	.	.	.
COc1ccc(-c2nnn(Cc3ccccc3F)n2)cc1	2.9	.	118	0.8	19	163*	176*	133*	114*
CC1=NN(c2ccccc2)C(=O)/C1=C/c1c(O)n(-c2ccc(F)cc2)[nH]c1=O	1.5	-2	39	0.4	63*	153*	177*	122	132*
SMILES	NF-kB neuron act	Pf gametocyte	APP 5'UTR act	FLuc stim CS	FLuc inh counter	STAT1 act	STAT1 activ conf	NFkB act	STAT3 act 2
COc1ccc(/C=C2\N=C(c3ccc(C)cc3)OC2=O)cc1	.	-2	.	.	.	.	.	.	.
CC(C)(C)c1ccc(C(=O)Nc2ncn[nH]2)cc1	2.9	10	105	0.6	44	115	.	.	.
COc1cccc(CNC(=O)CCC2CCCN(c3cc(C)nc(N4CCCC4)n3)C2)c1 (stereo unspecified)	0.92	3	8	1	0	99	.	.	.
O=C(O)c1ccccc1C(=O)c1cccs1	1.1	.	-2	1	-4	96	.	.	.
CCOc1c2ccoc2nc2c(OC)c(OC)ccc12	1.5	.	-8	0.6	37	98	.	.	.
CC(=O)NC1C(=O)N=C(SCc2ccccc2)NC1=O (stereo unspecified)	1	34	-5	1.1	-6	105	.	.	.
CC(C)=CCN1CCN(Cc2ccc3nsnc3c2)CC1CCO (stereo unspecified)	0.9	-14	8	1.1	-6	104	.	.	.
Clc1ccc(-c2cnc(Oc3ccccc3)nc2)cc1	2.4	2	138*	0.9	10	153*	190*	142*	109
COc1ccc(C(=O)CC2(C(=O)O)CCCCC2)cc1	.	5	.	.	.	.	.	.	.
C=CCSc1nncn1/N=C/c1ccc(OC)cc1	3.4*	.	111	0.8	22	184*	201*	146*	133*
COc1ccc2c(c1)oc(=O)c1cc(OC)ccc12	2.4	.	83	0.8	21	153*	152*	124	103
CCN(CC)c1ccc(/C=N/NC(=O)Nc2ccccc2)cc1	.	-36	80	0.7	27	162*	173*	134*	123*
Nc1ccc(NC(=O)NC2CCCCC2)cc1	1.4	.	4	1	4	115	.	.	.
CCn1nccc1C(=O)Nc1ccc(Cl)cn1	1.8	.	13	1	3	116	.	.	.
COc1cc(OC)cc(-c2nc(-c3ccccc3)no2)c1	2.1	.	.	1	4	121	.	.	.
